High-throughput results as filed in PubChem BioAssay.
Compounds with a hit are over-represented: about 1.4% of the library has one in this group of screens.
A3A deaminase = inhibitors of human APOBEC3A DNA deaminase; P31941; recombinant A3A, FAM/TAMRA ssDNA deamination fluorescence; inhibition, % at 20 µM; 330,000 tested, 0.41% active;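 active = at least 40% inhibition at 20 µM here, with at most 30% in a related deaminase screen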;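 note: plate controls were A3A with DMSO for no effect and wells lacking A3A enzyme for full effect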
Target sequence (P31941 whole entry, looked up): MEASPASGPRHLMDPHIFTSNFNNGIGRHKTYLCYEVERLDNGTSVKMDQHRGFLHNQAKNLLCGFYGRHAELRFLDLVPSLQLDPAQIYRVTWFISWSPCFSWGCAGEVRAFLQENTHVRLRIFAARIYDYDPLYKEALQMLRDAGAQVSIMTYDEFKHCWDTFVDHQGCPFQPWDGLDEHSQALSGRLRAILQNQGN
A3G deaminase = blocks human APOBEC3G single-stranded DNA deamination | inhibition, % at 20 µM | 330,000 tested, 0.28% active | recombinant A3G, ssDNA deamination FAM/TAMRA fluorescence | Q9HC16 | AID 493012;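 active = inhibition of at least 40% at 20 µM, with no more than 30% in the related APOBEC3A deaminase screen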;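 note: plate controls were DMSO wells with A3G for no effect and wells lacking A3G enzyme for full effect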
Target sequence (Q9HC16 whole entry, looked up): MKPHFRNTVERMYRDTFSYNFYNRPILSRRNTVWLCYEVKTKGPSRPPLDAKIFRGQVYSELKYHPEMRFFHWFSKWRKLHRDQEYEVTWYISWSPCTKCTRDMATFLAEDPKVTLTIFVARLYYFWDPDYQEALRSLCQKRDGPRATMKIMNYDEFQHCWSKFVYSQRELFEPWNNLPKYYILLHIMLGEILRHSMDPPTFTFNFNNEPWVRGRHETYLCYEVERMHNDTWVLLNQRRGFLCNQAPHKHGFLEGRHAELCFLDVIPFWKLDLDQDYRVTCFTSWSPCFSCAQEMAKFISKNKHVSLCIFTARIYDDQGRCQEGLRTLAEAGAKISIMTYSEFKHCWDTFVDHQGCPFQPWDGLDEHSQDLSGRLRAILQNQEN
PfG6PD inh = PfG6PD (Plasmodium falciparum) enzyme inhibition | PfGluPho enzyme, NADPH resazurin-diaphorase fluorescence | inhibition, % at 20 µM | 350,000 tested, 0.78% active;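 active = inhibition reaching at least a set limit at 20 µM in the primary screen, cut at about 59% in these data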;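 note: 0% = DMSO wells with substrate and 100% = DMSO wells lacking glucose-6-phosphate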
HKDC1 inh = HKDC1 (human) hexokinase inhibition | recombinant HKDC1, G6PDH/diaphorase resazurin coupled fluorescence | Q2TB90 | inhibition, % at 20 µM | 340,000 tested, 0.16% active;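 active = inhibition above about 35% when tested at 20 µM, limit read from the data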;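 note: plate controls were DMSO wells with enzyme for no effect and DMSO wells lacking enzyme for full effect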
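Assay system: recombinant HKDC1 hexokinase; detection: coupled resazurin fluorescence, excitation 525 nm, emission 613 nm; benchmarks: DMSO-plus-enzyme-mix negative control, buffer-substituted positive control; compound dosing: single 20 µM dose; schedule: 90 min at room temperature in dark; also added: glucose plus 1 mM ATP as hexokinase substrates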
hiPSC survival = enhancers of human iPSC single-cell survival. 360,000 tested, 0.044% active. hiPSC single-cell survival, ATPlite luminescence; 100% = ROCK inhibitor wells, 0% = DMSO. AID 602274. survival enhancement, % at 20 µM; in the data active = survival enhancement above about 18%;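 note: cells exposed to compounds for 16 hours before the ATP read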
HKDC1 act conf = confirmation of human HKDC1 activators | 740 tested, 14% active | AID 504708 | inhibition, % at 20 µM | shares compounds with HKDC1 inh | recombinant HKDC1, G6PDH/diaphorase resazurin fluorescence; stronger effect = lower value;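 active = inhibition at or below a set negative limit, negative inhibition meaning the enzyme was activated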
Numbers without * were called inactive; / = no result given.

SMILES	A3A deaminase	A3G deaminase	PfG6PD inh	HKDC1 inh	hiPSC survival	HKDC1 act conf
Cc1ccc(S(=O)(=O)N2CCOCC2)cc1NC(=O)CSc1nnc2cc(C)c3ccccc3n12	4.7	-0.7	9.5	20.1	2.8	/
CC(=O)n1cc(N(C(=O)CCl)c2ccc(Cl)cc2)c2ccccc21	-4.6	-9.6	-0.8	58.3*	-0.9	33.2
Cc1cccc(N=C2NN=C(c3c(C)[nH]c4ccccc34)CS2)c1	-4.5	-5.8	27.8	-41.0	-0.7	-17.7
O=C(NCCN1CCOCC1)c1ccc2c(c1)N(Cc1ccccc1F)C(=O)c1ccccc1S2	-10.2	-9.0	9.3	-0.2	-0.1	/
COc1cc(CNc2ccc(N3CCOCC3)cc2)cc(Br)c1OC	-4.4	-6.5	23.4	-1.5	0.7	/
Cc1cc(NC(=S)NC(=O)c2ccccc2)ccc1-c1cc2ccccc2oc1=O	-2.2	-2.6	12.3	-47.5	0.3	-13.8
Cc1ccc(S(=O)(=O)/N=C2\C=C(NS(=O)(=O)c3ccccc3)C(=O)c3ccccc32)cc1	/	/	13.6	28.7	1.7	/
CCNc1ccc(Br)cc(C(=O)/C=C/c2c(Cl)cccc2Cl)c1=O	23.9	15.8	28.6	37.3*	-0.5	-3.0
O=C(O)c1cccc(-c2ccc(/C=c3/sc4nc5ccccc5n4c3=O)o2)c1	97.0	67.5	26.9	47.9*	0.4	-7.7
CC(C)C(C(=O)O)N1C(=O)/C(=C/C=C/c2ccco2)SC1=S (stereo not drawn)	99.2	93.1	32.1	50.5*	1.9	19.0
COc1cccc(CNC(=O)CCN2C(=O)[C@@H]3Cc4ccccc4CN3C2=O)c1	4.6	27.6	5.7	4.9	0.4	/
COc1ccc(CNC(=O)COC(=O)c2ccc3ncsc3c2)cc1OC	1.0	-4.5	-12.2	-2.1	-0.5	/
Cc1cc(SCC(=O)N/N=C/c2ccc(O)c(O)c2O)c(C)cc1Br	39.1	20.3	-4.9	44.5*	0.0	7.8
COC(=O)c1ccc(NC(=O)CSc2n[nH]c(-c3ccncc3)n2)cc1	-2.0	-6.6	37.9	36.3*	-0.8	43.0
Cc1ccc(-n2c3nc(=O)[nH]c(=O)c-3cc3cc([N+](=O)[O-])ccc32)cc1	3.2	0.7	38.4	49.4*	-3.0	56.2
CCc1ccc(C2=NNC(=Nc3cccc(S(=O)(=O)N(C)C)c3)SC2)cc1	0.9	-0.6	-0.5	-177.3	-2.1	-140.7*
NC(CSC(c1ccccc1)(c1ccccc1)c1cccc2ccccc12)C(=O)O (stereo not drawn)	/	/	49.0	35.4*	-2.0	2.9
O=C(N/N=C/c1ccccc1OC(=O)c1ccc2c(c1)OCO2)c1ccccc1	0.7	-1.9	13.5	-48.1	1.4	-18.3
COC1=CC(=O)C=C(OC)C1=O	/	/	124.5*	65.7*	-2.9	75.2
CC1=C(C(N)=O)C(c2ccc(Cl)cc2Cl)n2ncnc2N1 (stereo not drawn)	-6.1	-9.0	-6.1	4.8	-1.3	/
CNC(=O)COC(=O)c1ccc2c(c1)NC(=O)C1CCCN21 (stereo not drawn)	-1.9	-8.0	/	/	/	/
CCCC(=O)N1CCN(Cc2ccc3c(c2)OCO3)CC1	-2.8	-5.1	-24.8	-56.9	-1.3	-3.1
c1ccc(Nc2cc(Nc3ccccc3)[nH]n2)cc1	2.8	-3.5	31.9	-46.9	-1.1	-19.6
COc1ccc(-c2[nH]c(-c3ccc(SC)cc3)nc2SCC(=O)Nc2nccs2)cc1	2.1	-0.2	14.8	-54.3	0.3	-36.1*
Cc1ccc(NC(=O)CN2C(=O)S/C(=C\c3ccc(-c4cccc(C(=O)O)c4C)o3)C2=O)cc1C	/	/	-12.8	32.6	-1.3	-25.5
SMILES	A3A deaminase	A3G deaminase	PfG6PD inh	HKDC1 inh	hiPSC survival	HKDC1 act conf
COc1ccc(CCN(C)C(=S)Nc2cccc(C)c2)cc1OC	2.6	-3.2	-8.2	-0.6	0.5	/
CCN(CC)S(=O)(=O)c1ccc(N/N=C(\C)c2ccc(OC)cc2O)nc1	1.9	-2.1	53.2	30.6	-0.1	20.0
O=C(O)CCc1nc(-c2ccccc2)c(-c2ccccc2)o1	-2.4	-6.8	/	/	/	/
COC(=O)CCC(=O)OC1(C)C(=O)C2=CN(Cc3ccc4c(c3)OCO4)C(c3ccc(OC)cc3)=CC2=C(Br)C1=O (stereo not drawn)	-8.0	-11.2	66.9*	39.9*	1.2	-5.4
COc1ccc2cc(/C=N/NC(=O)c3c(Cl)cnn3C)c(Cl)nc2c1	-0.8	-2.6	-4.7	-74.9	0.5	-13.0
CC(C)(O)CN(C(=O)c1ccc([N+](=O)[O-])cc1)C1CCCC1	/	/	15.5	0.0	-1.6	/
CCCN(CCC)C(=S)NC(=O)c1ccc(-c2ccccc2)cc1	1.5	-1.0	-2.8	-47.6	-3.0	-26.5
COc1cc(NS(=O)(=O)c2ccc(NC(=O)c3ccc(F)cc3)cc2)ncn1	-2.1	10.7	-5.2	-58.8	0.4	-33.3
CCCOc1ccc(-c2c(C(=O)N/N=C/c3ccc(C)cc3)nnn2-c2nonc2N)cc1	-1.6	-8.3	8.4	-1.1	-0.3	/
Cc1cccn2c(=O)c3cc(C(N)=S)c(=N)n(CCCN4CCOCC4)c3nc12	15.7	16.3	44.8	-53.8	1.6	-12.8
COc1cc(/C=C(\C#N)c2nc3ccc(C)cc3[nH]2)cc([N+](=O)[O-])c1O	/	/	14.4	41.3*	0.7	42.2
Cc1ccc2c(=O)n3c(nc2c1)C(CC(C)C)NC(=O)c1cccnc1-3 (stereo not drawn)	/	/	-10.6	/	-2.4	/
O=C(N/N=C/c1ccc(O)c2ncccc12)c1cccc(Br)c1	-4.4	-7.9	-1.3	-35.9	-2.9	-17.6
CCOc1ccc(C=NNc2ccc(S(=O)(=O)Nc3ccccc3C(=O)O)cc2[N+](=O)[O-])cc1	0.3	-0.2	-41.0	19.8	0.5	/
C[C@]12c3[nH]c4ccc(Cl)cc4c3CCN1C(=O)[C@@H](CC(=O)NCc1cccc(C(F)(F)F)c1)C[C@@H]2C(=O)N1CCOCC1	-1.4	-1.0	30.7	27.3	0.7	-30.0
CC(=NNc1nc2ccccc2o1)c1cc2ccccc2cn1	/	/	40.1	-47.7	-2.6	-77.2*
O=[N+]([O-])c1ccc(-c2csc(N/N=C/c3cccnc3)n2)cc1	3.2	22.0	24.2	35.6*	0.8	-24.6
Cc1ccccc1NC(=S)NCc1ccc2c(c1)cc(C)n2C	-5.3	-3.6	5.2	-4.1	-4.3	/
COc1cc(NC(=O)c2cnc(N)s2)cc(C(=O)Nc2cccc(C(F)(F)F)c2)c1	0.3	2.0	35.3	59.2*	-1.3	41.2
CC(C)(C)c1ccc(C(=O)N2CCOC23CCCCC3)cc1	/	/	/	/	0.0	/
Cc1cc2cc(CCNC(=O)c3ccc(S(=O)(=O)N4CCCC4)cc3)c(=O)[nH]c2cc1C	-2.7	-3.8	-9.7	41.4*	-0.1	53.2
COc1ccc(-c2cc3ccccc3[nH]2)cc1	-3.5	-6.6	16.2	38.5*	-0.7	30.6
NNc1ncnc2sc3c(c12)CCC3	-1.9	-4.0	2.0	-102.3	7.9	-4.8
COc1ccccc1Nc1ccc2c(O)cc(S(=O)(=O)O)cc2c1	/	/	31.7	38.0*	-0.9	9.3
